{"source": "ChEMBL document CHEMBL1154411", "about": "“Determination of the primary target of a quinolone drug and the effect of quinolone resistance-conferring mutations by measuring quinolone sensitivity based on its mode of action” (Antimicrob Agents Chemother, 2007)", "key": {"Escherichia coli [1]": {"tested_on": "Escherichia coli", "experiment": "Induction of Escherichia coli DNA gyrase-mediated negatively supercoiled Escherichia coli pBR322 DNA cleavage at 50 uM after 10 mins by gel electrophoresis", "summary_of_the_method": "(§1)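 Negatively supercoiled pBR322 (300 ng) incubated with titrated topoisomerase (tetramer amounts) in 50 mM Tris-HCl pH 8, 10 mM MgCl2, 10 mM DTT, 50 μg/ml BSA, 1 mM ATP, 5 μg/ml tRNA, 10 min at 37°C, with or without 50 μM norfloxacin. Trapped by 1% SDS, then EDTA/proteinase K, extracted, and run on 1.2% agarose with ethidium bromide; activity is linear DNA per enzyme amount.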"}, "[2]": {"target": "T1, DNA gyrase (Staphylococcus aureus) (UniProt P0A0K8+P20831)", "T1 sequence (P0A0K8 2-644 limits assumed)": "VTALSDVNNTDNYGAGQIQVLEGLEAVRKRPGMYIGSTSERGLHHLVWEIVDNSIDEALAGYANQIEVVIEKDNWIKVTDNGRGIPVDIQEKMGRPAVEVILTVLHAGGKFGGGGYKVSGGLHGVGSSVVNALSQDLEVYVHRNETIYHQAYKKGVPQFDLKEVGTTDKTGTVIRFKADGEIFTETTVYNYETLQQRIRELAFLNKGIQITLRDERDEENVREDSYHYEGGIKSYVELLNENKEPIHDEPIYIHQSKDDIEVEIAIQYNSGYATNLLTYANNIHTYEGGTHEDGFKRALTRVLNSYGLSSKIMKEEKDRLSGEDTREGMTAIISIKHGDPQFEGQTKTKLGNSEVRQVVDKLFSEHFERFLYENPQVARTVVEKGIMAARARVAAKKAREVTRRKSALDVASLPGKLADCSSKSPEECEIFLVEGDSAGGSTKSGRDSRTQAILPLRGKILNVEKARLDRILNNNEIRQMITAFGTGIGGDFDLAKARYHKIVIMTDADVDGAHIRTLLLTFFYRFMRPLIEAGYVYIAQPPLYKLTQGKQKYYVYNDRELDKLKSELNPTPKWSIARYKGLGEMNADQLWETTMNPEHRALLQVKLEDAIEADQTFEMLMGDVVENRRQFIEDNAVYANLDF", "T1 sequence (P20831 whole entry partner)": "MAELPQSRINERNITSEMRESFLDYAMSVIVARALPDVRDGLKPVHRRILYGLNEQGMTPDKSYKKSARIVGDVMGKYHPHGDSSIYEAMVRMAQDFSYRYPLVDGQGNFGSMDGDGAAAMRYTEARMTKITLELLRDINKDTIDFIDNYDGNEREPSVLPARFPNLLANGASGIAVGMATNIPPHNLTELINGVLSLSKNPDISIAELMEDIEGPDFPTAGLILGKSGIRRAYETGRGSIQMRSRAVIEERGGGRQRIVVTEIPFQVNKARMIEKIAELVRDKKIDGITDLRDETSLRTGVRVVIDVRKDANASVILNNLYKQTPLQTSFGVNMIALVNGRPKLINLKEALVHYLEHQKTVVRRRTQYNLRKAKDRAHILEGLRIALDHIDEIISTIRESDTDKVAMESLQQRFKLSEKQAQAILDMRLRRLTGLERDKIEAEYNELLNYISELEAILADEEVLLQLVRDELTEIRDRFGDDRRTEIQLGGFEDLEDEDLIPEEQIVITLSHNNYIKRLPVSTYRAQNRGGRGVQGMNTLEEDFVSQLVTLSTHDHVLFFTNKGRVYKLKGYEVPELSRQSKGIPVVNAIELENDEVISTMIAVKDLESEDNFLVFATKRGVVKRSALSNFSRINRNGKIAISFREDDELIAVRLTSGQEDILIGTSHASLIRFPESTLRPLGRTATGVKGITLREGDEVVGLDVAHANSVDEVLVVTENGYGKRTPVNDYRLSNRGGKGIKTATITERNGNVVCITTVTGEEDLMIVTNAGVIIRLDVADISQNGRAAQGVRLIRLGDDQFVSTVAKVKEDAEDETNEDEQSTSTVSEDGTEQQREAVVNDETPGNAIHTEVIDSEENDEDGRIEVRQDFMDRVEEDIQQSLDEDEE", "experiment": "Induction of Staphylococcus aureus DNA gyrase-mediated negatively supercoiled Escherichia coli pBR322 DNA cleavage at 50 uM after 10 mins by gel electrophoresis", "assay_type": "protein-complex assay", "summary_of_the_method": "as §1"}, "[3]": {"tested_on": "T2, DNA topoisomerase 4 subunit A (Escherichia coli K-12), P0AFI2 [S80L]", "T2 sequence (whole entry)": "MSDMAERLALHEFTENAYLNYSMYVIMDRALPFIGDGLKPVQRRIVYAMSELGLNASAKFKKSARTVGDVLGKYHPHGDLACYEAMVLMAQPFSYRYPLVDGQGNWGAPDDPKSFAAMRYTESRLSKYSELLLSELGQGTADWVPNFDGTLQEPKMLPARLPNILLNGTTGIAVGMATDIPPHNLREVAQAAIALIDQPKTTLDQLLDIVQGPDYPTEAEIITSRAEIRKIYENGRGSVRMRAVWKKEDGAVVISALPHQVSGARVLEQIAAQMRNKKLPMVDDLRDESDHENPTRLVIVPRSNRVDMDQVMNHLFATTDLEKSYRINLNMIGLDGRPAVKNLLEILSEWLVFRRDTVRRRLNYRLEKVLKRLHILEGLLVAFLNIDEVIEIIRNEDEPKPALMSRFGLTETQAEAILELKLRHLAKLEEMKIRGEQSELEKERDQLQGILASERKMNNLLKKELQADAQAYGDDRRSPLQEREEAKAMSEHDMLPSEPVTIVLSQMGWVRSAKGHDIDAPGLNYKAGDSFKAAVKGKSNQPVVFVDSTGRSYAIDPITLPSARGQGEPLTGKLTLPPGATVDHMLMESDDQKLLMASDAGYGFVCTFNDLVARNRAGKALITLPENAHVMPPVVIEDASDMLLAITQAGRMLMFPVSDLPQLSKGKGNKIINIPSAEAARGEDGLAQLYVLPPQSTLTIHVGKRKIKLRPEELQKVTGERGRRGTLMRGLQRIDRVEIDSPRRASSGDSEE", "experiment": "(§2) Induction of Escherichia coli DNA topoisomerase 4-mediated negatively supercoiled Escherichia coli pBR322 DNA cleavage assessed as amount of linear DNA generated per unit amount of enzyme at 50 uM after 10 mins by gel electrophoresis", "summary_of_the_method": "as §1"}, "Escherichia coli [4]": {"tested_on": "Escherichia coli", "experiment": "as §2", "summary_of_the_method": "as §1"}, "[5]": {"target": "DNA gyrase (Escherichia coli) (UniProt P0AES6+P0AES4)", "experiment": "Induction of Escherichia coli DNA gyrase-mediated negatively supercoiled Escherichia coli pBR322 DNA cleavage assessed as amount of linear DNA generated per unit amount of enzyme at 50 uM after 10 mins by gel electrophoresis", "assay_type": "protein-complex assay", "summary_of_the_method": "as §1"}, "Staphylococcus aureus [6]": {"tested_on": "Staphylococcus aureus", "experiment": "Induction of Staphylococcus aureus DNA topoisomerase 4-mediated negatively supercoiled Escherichia coli pBR322 DNA cleavage assessed as amount of linear DNA generated per unit amount of enzyme at 50 uM after 10 mins by gel electrophoresis", "summary_of_the_method": "as §1"}, "Escherichia coli [7]": {"tested_on": "Escherichia coli", "experiment": "Induction of Escherichia coli DNA gyrase-mediated Escherichia coli pBR322 DNA cleavage assessed as ratio of drug-induced DNA cleavage to spontaneous DNA cleavage at 50 uM after 10 mins by gel electrophoresis", "summary_of_the_method": "(§3)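 Quinolone sensitivity is the ratio of specific cleavage activity with 50 μM norfloxacin to the activity without it. Both come from the same pBR322 cleavage reaction: 37°C for 10 min with 1 mM ATP, then SDS/proteinase K trapping, with linear DNA resolved on ethidium-stained 1.2% agarose gels.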"}, "Escherichia coli [8]": {"tested_on": "Escherichia coli", "experiment": "Induction of Escherichia coli DNA topoisomerase 4-mediated Escherichia coli pBR322 DNA cleavage assessed as ratio of drug-induced DNA cleavage to spontaneous DNA cleavage at 50 uM after 10 mins by gel electrophoresis", "summary_of_the_method": "as §3"}, "[9]": {"target": "T1, DNA gyrase (Staphylococcus aureus)", "experiment": "Induction of Staphylococcus aureus DNA gyrase-mediated Escherichia coli pBR322 DNA cleavage assessed as ratio of drug-induced DNA cleavage to spontaneous DNA cleavage at 50 uM after 10 mins by gel electrophoresis", "assay_type": "protein-complex assay", "summary_of_the_method": "as §3"}, "Staphylococcus aureus [10]": {"tested_on": "Staphylococcus aureus", "experiment": "Induction of Staphylococcus aureus DNA topoisomerase 4-mediated Escherichia coli pBR322 DNA cleavage assessed as ratio of drug-induced DNA cleavage to spontaneous DNA cleavage at 50 uM after 10 mins by gel electrophoresis", "summary_of_the_method": "as §3"}, "Escherichia coli [11]": {"tested_on": "Escherichia coli", "experiment": "Induction of Escherichia coli DNA topoisomerase 4 ParC […] mutant-mediated negatively supercoiled Escherichia coli pBR322 DNA cleavage assessed as amount of linear DNA generated per unit amount of enzyme at 50 uM after 10 mins by gel electrophoresis", "summary_of_the_method": "as §1"}, "[12]": {"tested_on": "T2, DNA topoisomerase 4 subunit A (Escherichia coli K-12), P0AFI2 [S80L]", "experiment": "Induction of Staphylococcus aureus DNA topoisomerase 4 ParC S80L mutant-mediated Escherichia coli pBR322 DNA cleavage assessed as ratio of drug-induced DNA cleavage to spontaneous DNA cleavage at 50 uM after 10 mins by gel electrophoresis"}, "Escherichia coli [13]": {"tested_on": "Escherichia coli", "experiment": "Sensitivity ratio for induction of Escherichia coli DNA topoisomerase 4 over DNA gyrase-mediated negatively supercoiled Escherichia coli pBR322 DNA cleavage"}, "Staphylococcus aureus [14]": {"tested_on": "Staphylococcus aureus", "experiment": "Sensitivity ratio for induction of Staphylococcus aureus DNA topoisomerase 4 over DNA gyrase-mediated negatively supercoiled Escherichia coli pBR322 DNA cleavage"}, "Escherichia coli [15]": {"tested_on": "Escherichia coli", "experiment": "Induction of Escherichia coli DNA topoisomerase 4-mediated negatively supercoiled Escherichia coli pBR322 DNA cleavage at 50 uM after 10 mins by gel electrophoresis", "summary_of_the_method": "as §1"}, "Staphylococcus aureus [16]": {"tested_on": "Staphylococcus aureus", "experiment": "Induction of Staphylococcus aureus DNA topoisomerase 4-mediated negatively supercoiled Escherichia coli pBR322 DNA cleavage at 50 uM after 10 mins by gel electrophoresis", "summary_of_the_method": "as §1"}}, "note": "Active and inactive are the calls of the source. The calls are words filed in the database; no cut-off is given here.", "data": [{"smiles": "CCn1cc(C(=O)O)c(=O)c2cc(F)c(N3CCNCC3)cc21", "values": [{"measurement": "Activity", "setting": "Escherichia coli [1]", "value": "Active"}, {"measurement": "Activity", "setting": "[2]", "value": "Active"}, {"measurement": "Activity", "setting": "[3]", "value": 0.49, "unit": "ng"}, {"measurement": "Activity", "setting": "Escherichia coli [4]", "value": 0.53, "unit": "ng"}, {"measurement": "Activity", "setting": "[5]", "value": 0.39, "unit": "ng"}, {"measurement": "Activity", "setting": "Staphylococcus aureus [6]", "value": 0.42, "unit": "ng"}, {"measurement": "Ratio", "setting": "Escherichia coli [7]", "value": 68.4}, {"measurement": "Ratio", "setting": "Escherichia coli [8]", "value": 3.79}, {"measurement": "Ratio", "setting": "[9]", "value": 10}, {"measurement": "Ratio", "setting": "Staphylococcus aureus [10]", "value": 24.7}, {"measurement": "Activity", "setting": "Escherichia coli [11]", "value": 0.17, "unit": "ng"}, {"measurement": "Ratio", "setting": "[12]", "value": 1.96}, {"measurement": "Ratio", "setting": "Escherichia coli [13]", "value": 18}, {"measurement": "Ratio", "setting": "Staphylococcus aureus [14]", "value": 2.5}, {"measurement": "Activity", "setting": "Escherichia coli [15]", "value": "Active"}, {"measurement": "Activity", "setting": "Staphylococcus aureus [16]", "value": "Active"}]}]}
